Assay results reported in ChEMBL document CHEMBL1250494, “Synthesis of new 3-aryl-4,5-dihydropyrazole-1-carbothioamide derivatives. An investigation on their ability to inhibit monoamine oxidase” (Eur J Med Chem, 2010).

Legend:
[1] = target: T1, Amine oxidase [flavin-containing] A (Homo sapiens, UniProt P21397); experiment: Inhibition of human recombinant MAOA expressed in baculovirus infected BTI insect cells assessed as hydrogen peroxide production at 100 uM after 15 mins by Amplex red assay; conditions: 0.25 h; for inhibition (INH): 100 µM
T1 sequence (P21397 whole entry): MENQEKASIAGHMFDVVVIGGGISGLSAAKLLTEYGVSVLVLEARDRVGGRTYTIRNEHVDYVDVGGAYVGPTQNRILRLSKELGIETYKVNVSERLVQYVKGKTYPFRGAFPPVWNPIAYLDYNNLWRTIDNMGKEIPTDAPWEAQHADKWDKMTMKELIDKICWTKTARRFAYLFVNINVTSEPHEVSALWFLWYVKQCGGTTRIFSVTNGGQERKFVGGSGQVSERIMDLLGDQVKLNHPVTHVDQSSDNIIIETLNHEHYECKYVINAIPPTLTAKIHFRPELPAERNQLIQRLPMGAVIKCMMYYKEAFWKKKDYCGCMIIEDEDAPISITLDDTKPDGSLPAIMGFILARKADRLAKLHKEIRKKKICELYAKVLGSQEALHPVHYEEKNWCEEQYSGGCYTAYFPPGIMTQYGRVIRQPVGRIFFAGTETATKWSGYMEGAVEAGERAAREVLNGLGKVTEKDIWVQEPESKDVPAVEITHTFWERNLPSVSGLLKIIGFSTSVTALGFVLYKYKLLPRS
Outline: (§1)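 Recombinant hMAO-A or hMAO-B, in an amount oxidizing 165 pmol p-tyramine/min in controls, preincubated with test drug 15 min at 37 °C in 0.05 M sodium phosphate pH 7.4, dark. Reaction started with 1 U/ml HRP, Amplex Red and 1 mM p-tyramine (final). Resorufin read at ex 545/em 590 nm over 15 min. Background subtracted; vehicle (DMSO) controls. Precipitation limited higher concentrations.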

[2] = species: Homo sapiens; experiment: Selectivity index, ratio of IC50 for human recombinant MAOA to IC50 for human recombinant MAOB
Outline: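 IC50 values for hMAO-A and hMAO-B came from the Amplex Red/HRP assay, with 1 mM p-tyramine and readings at ex 545/em 590 nm at 37 °C. […] The selectivity index is IC50(MAO-A)/IC50(MAO-B). Where MAO-A was not inhibited, its IC50 was set at the highest concentration tested. Values are mean ± SEM.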

[3] = target: T2, Amine oxidase [flavin-containing] B (Homo sapiens, UniProt P27338); experiment: biochemical; format: cell-based
T2 sequence (P27338 whole entry): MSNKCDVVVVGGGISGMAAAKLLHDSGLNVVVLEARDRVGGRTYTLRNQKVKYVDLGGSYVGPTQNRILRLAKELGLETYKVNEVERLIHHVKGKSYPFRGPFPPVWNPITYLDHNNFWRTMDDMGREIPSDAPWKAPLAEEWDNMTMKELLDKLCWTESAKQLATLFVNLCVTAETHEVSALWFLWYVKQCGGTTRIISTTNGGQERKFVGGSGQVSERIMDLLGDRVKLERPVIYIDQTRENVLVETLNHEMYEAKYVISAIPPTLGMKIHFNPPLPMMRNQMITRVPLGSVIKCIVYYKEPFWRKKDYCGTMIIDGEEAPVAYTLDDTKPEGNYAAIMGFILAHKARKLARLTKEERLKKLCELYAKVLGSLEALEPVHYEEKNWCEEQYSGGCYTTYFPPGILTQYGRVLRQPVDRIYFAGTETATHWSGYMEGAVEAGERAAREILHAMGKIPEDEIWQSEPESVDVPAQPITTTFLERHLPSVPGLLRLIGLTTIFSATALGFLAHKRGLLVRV

[4] = target: T2, Amine oxidase [flavin-containing] B; experiment: Inhibition of human recombinant MAOB expressed in baculovirus infected BTI insect cells assessed as hydrogen peroxide production at 100 uM after 15 mins by Amplex red assay; conditions: 0.25 h; for inhibition (INH): 100 µM; outline: as §1
[5] = target: T2, Amine oxidase [flavin-containing] B; experiment: Inhibition of human recombinant MAOB expressed in baculovirus infected BTI insect cells assessed as hydrogen peroxide production at 1 mM after 15 mins by Amplex red assay; conditions: 0.25 h, 1000 µM; outline: as §1

Compound	inhibition (INH) [1]	Selectivity Index [2]	IC50 [3] [µM]	inhibition (INH) [4]	further results
CNC(=S)N1CCC(c2ccc(OC)cc2)=N1	Not Active	> 7.3	13.7	–	–
Cc1ccc(C2=NN(C(N)=S)CC2C)cc1 (stereo unspecified)	Not Active	–	–	–	inhibition at 100 µM [4]: 40%
CNC(=S)N1CCC(c2cccs2)=N1	Not Active	–	–	Not Active	–
NC(=S)N1CCC(c2cccs2)=N1	Not Active	–	–	Not Active	–
CNC(=S)N1CCC(c2ccccc2C)=N1	Not Active	–	–	Not Active	–
CNC(=S)N1CCC(c2cccc(C)c2)=N1	Not Active	> 1.87	53.4	–	–
CNC(=S)N1CC(C)C(c2ccc(OC)cc2)=N1 (stereo unspecified)	Not Active	> 2.02	49.4	–	–
CC1CN(C(N)=S)N=C1c1ccccc1 (stereo unspecified)	Not Active	–	–	–	inhibition at 100 µM [4]: 40%
CC1CN(C(N)=S)N=C1c1ccc(Cl)cc1 (stereo unspecified)	–	–	–	–	inhibition at 100 µM [4]: 40%; inhibition at 100 µM [1]: 40%
CC1CN(C(N)=S)N=C1c1ccc(F)cc1 (stereo unspecified)	–	–	–	–	inhibition at 100 µM [4]: 40%; inhibition at 100 µM [1]: 40%
O=C(NCCN1CCOCC1)c1ccc(Cl)cc1 [MOCLOBEMIDE]	–	–	–	–	inhibition (INH) [5]: Not Active
CNC(=S)N1CCC(c2cccc(OC)c2)=N1	Not Active	> 1.4	71.3	–	–
CNC(=S)N1CC(C)C(c2ccc(Cl)cc2)=N1 (stereo unspecified)	Not Active	> 2.87	34.8	–	–
CNC(=S)N1CC(C)C(c2ccc(C)cc2)=N1 (stereo unspecified)	–	–	–	–	inhibition at 100 µM [4]: 40%; inhibition at 100 µM [1]: 40%
NC(=S)N1CCC(c2ccc(Cl)cc2Cl)=N1	Not Active	–	–	Not Active	–
CNC(=S)N1CC(C)C(c2ccc(F)cc2)=N1 (stereo unspecified)	Not Active	–	–	–	inhibition at 100 µM [4]: 40%
COc1ccc(C2=NN(C(N)=S)CC2C)cc1 (stereo unspecified)	–	> 1.18	84.6	–	inhibition at 100 µM [1]: 40%
CNC(=S)N1CC(C)C(c2ccccc2)=N1 (stereo unspecified)	Not Active	–	–	–	inhibition at 100 µM [4]: 40%

Second part, led by results:

inhibition (INH) [1]	Selectivity Index [2]	IC50 [3] [µM]	inhibition (INH) [4]	Compound	further results
Not Active	–	–	Not Active	NC(=S)N1CCC(c2ccc(F)cc2)=N1	–
Not Active	–	–	Not Active	COc1cccc(C2=NN(C(N)=S)CC2)c1	–
Not Active	–	–	Not Active	Cc1ccccc1C1=NN(C(N)=S)CC1	–
Not Active	> 1.96	51	–	CNC(=S)N1CCC(c2ccc(F)cc2)=N1	–
–	> 5.96	16.8	–	CNC(=S)N1CCC(c2ccc(C)cc2)=N1	inhibition at 100 µM [1]: 40%
Not Active	–	–	Not Active	Cc1cccc(C2=NN(C(N)=S)CC2)c1	–
Not Active	> 5.51	18.1	–	Cc1ccc(C2=NN(C(N)=S)CC2)cc1	–
Not Active	> 6.46	15.5	–	COc1ccc(C2=NN(C(N)=S)CC2)cc1	–
